Data published in ChEMBL document CHEMBL4616673 (J Med Chem, 2020).
pIC50: −log10 of the molar value. Values after ≈ are worked out from the molar mass of the structure shown. Values joined by “and” are separate entries in the source; they are usually repeats but may differ in a detail not shown here. Identical values can stand only once.

How the values were obtained:
[1] = Toxicity in NOD-SCID nude mouse xenografted with human Raji cells assessed as death at 40 to 80 mg/kg/day, po administered 6 days a week for 3 weeks; type: organism-based; conditions: in vivo
In short: (§1)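 Mice, 6-7 weeks old, injected s.c. with 1×10^7 Raji cells in serum-free medium plus basement membrane matrix. At 100–200 mm3 tumours, randomised (n=6). Oral dosing 6 days/week for 3 weeks: 30 mg/kg/d free compound suspended in 5% NMP/95% PEG400, or 40 or 80 mg/kg/d nanocrystal. Body weight and tumour volume measured every 3 days.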

Raji [2] = experiment: Induction of apoptosis in human Raji cells assessed as late apoptotic cells at 0.031 uM measured after 48 hrs by Annexin V-FITC staining based flow cytometry (reference value: 0.7 %); type: functional
[3] = Acute toxicity in BALB/c mouse assessed as effect on blood UA level at 400 mg/kg, po measured on day 14; type: organism-based; conditions: in vivo
In short: (§2)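 BALB/c mice, female and male, 6-8 weeks old, given oral doses within 24 h, up to 400 mg/kg (free compound) or 800 mg/kg (nanocrystal formulation). Watched for body weight loss, diarrhea, anorexia, skin ulcer and toxic death. Serum biochemistry panel was run at the end of treatment.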

Raji [4] = experiment: Antitumor activity against human Raji cells xenografted in NOD-SCID nude mouse assessed as tumor growth inhibition at 40 mg/kg/day, po administered 6 days a week for 3 weeks relative to control; type: functional; conditions: read-out: TGI
[5] = Acute toxicity in BALB/c mouse assessed as effect on blood ALP level at 800 mg/kg, po measured on day 14; type: organism-based; conditions: in vivo; in short: as §2
[6] = Acute toxicity in BALB/c mouse assessed as effect on blood TG level at 800 mg/kg, po measured on day 14; type: organism-based; conditions: in vivo; in short: as §2
[7] = Half life in human liver microsomes at 1 uM in presence of NADPH by LC-MS analysis; type: ADME, Microsome
In short: (§3)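 Compound at 1 μM with 0.5 mg/mL human, rat or mouse liver microsomes and 1 mM NADPH. Stopped with acetonitrile at 0, 5, 15, 30, 45, 60 and 90 min, centrifuged. Supernatant analysed by LC-MS/MS.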

Raji [8] = experiment: Induction of apoptosis in human Raji cells assessed as live cells at 0.063 uM measured after 48 hrs by Annexin V-FITC staining based flow cytometry (reference value: 98.09 %); type: functional
[9] = Acute toxicity in BALB/c mouse assessed as effect on blood CK level at 400 mg/kg, po measured on day 14; type: organism-based; conditions: in vivo; in short: as §2
[10] = Half life in mouse liver microsomes at 1 uM in presence of NADPH by LC-MS analysis; type: ADME, Microsome; in short: as §3
[11] = Acute toxicity in BALB/c mouse assessed as effect on kidney at 400 mg/kg, po measured on day 14 by H and E staining based light microscopic analysis; type: organism-based; conditions: in vivo
In short: (§4)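 Female and male BALB/c mice, 6-8 weeks old, dosed orally within 24 h at up to 400 mg/kg (free compound) or 800 mg/kg (nanocrystal). At the end of treatment, heart, liver, spleen, lung and kidney were sectioned, stained with H&E and imaged by light microscopy.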

MCF7 = experiment: Antiproliferative activity against human MCF7 cells assessed as reduction in cell viability measured after 48 hrs by MTT assay; type: functional, cell-based; conditions: Homo sapiens, MCF7, 48 h
Raji [12] = experiment: Antitumor activity against human Raji cells xenografted in NOD-SCID nude mouse assessed as tumor growth inhibition at 30 mg/kg/day, po administered 6 days a week for 3 weeks relative to control; type: functional; conditions: read-out: TGI
In short: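 Nude mice given 1 × 10^7 Raji cells s.c. in serum-free medium plus basement membrane matrix. Randomized at 100–200 mm3 tumour volume (n = 6 per group). Oral dosing 6 days/week for 3 weeks. Vehicles: 30 mg/kg/d in 5% NMP/95% PEG400, 10 mg/kg/d in 30% PEG300/70% saline. Volume = ab²/2 every 3 days. TGI from treated vs control volume change, initial to final day.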

[13] = Acute toxicity in BALB/c mouse assessed as effect on blood GLU level at 800 mg/kg, po measured on day 14; type: organism-based; conditions: in vivo; in short: as §2
[14] = Toxicity in NOD-SCID nude mouse xenografted with human Raji cells assessed as dermatitis at 30 mg/kg/day, po administered 6 days a week for 3 weeks; type: organism-based; conditions: in vivo; in short: as §1
[15] = Acute toxicity in BALB/c mouse assessed as effect on blood BUN level at 800 mg/kg, po measured on day 14; type: organism-based; conditions: in vivo; in short: as §2
[16] = Acute toxicity in BALB/c mouse assessed as effect on spleen at 400 mg/kg, po measured on day 14 by H and E staining based light microscopic analysis; type: organism-based; conditions: in vivo; in short: as §4
HCT-116 = experiment: Antiproliferative activity against human HCT116 cells assessed as reduction in cell viability measured after 48 hrs by MTT assay; type: functional, cell-based; conditions: Homo sapiens, HCT-116, 48 h
[17] = Acute toxicity in BALB/c mouse assessed as effect on blood ALP level at 400 mg/kg, po measured on day 14; type: organism-based; conditions: in vivo; in short: as §2
Raji [18] = experiment: Induction of apoptosis in human Raji cells assessed as late apoptotic cells at 0.125 uM measured after 48 hrs by Annexin V-FITC staining based flow cytometry (reference value: 0.7 %); type: functional
[19] = Acute toxicity in BALB/c mouse assessed as effect on blood AST level at 800 mg/kg, po measured on day 14; type: organism-based; conditions: in vivo; in short: as §2
[20] = biological target: Dihydroorotate dehydrogenase (quinone), mitochondrial (Homo sapiens, UniProt Q02127); experiment: Inhibition of human DHODH using dihydroorotate as substrate and CoQ10 as co-substrate preincubated for 30 mins followed by substrate addition by DCIP coupled microplate reader assay
[21] = Acute toxicity in BALB/c mouse assessed as effect on blood AST level at 400 mg/kg, po measured on day 14; type: organism-based; conditions: in vivo; in short: as §2
[22] = Oral bioavailability in Sprague-Dawley rat at 25 mg/kg administered via gavage by LC-MS analysis; type: ADME, organism-based; conditions: in vivo
In short: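 Male Sprague-Dawley rats, fasted overnight, jugular vein catheter for serial blood sampling. Single dose of 25 mg/kg by oral gavage or 5 mg/kg by tail-vein injection. Blood drawn at set times and spun at once for plasma, plasma drug by LC-MS. Parameters given as mean, n = 6.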

[23] = Solubility of the compound in PBS; type: physicochemical
[24] = Stability of the compound in pH 1 to 7.4 buffer assessed as decrease in compound concentration at 0.01 mg/ml measured up to 24 hrs by LC-MS analysis; type: physicochemical; conditions: read-out: Drug degradation
In short: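 Compound at 0.01 mg/mL final in buffer containing 10% acetonitrile at pH 1.0, 4.5, 6.6, 7.4 or 9.0. Held at 37 °C, sampled at 0, 2, 4, 6, 8, 10, 12 and 24 h. Remaining compound by LC-MS.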

[25] = Acute toxicity in BALB/c mouse assessed as effect on blood UA level at 800 mg/kg, po measured on day 14; type: organism-based; conditions: in vivo; in short: as §2
[26] = Acute toxicity in BALB/c mouse assessed as effect on blood TP level at 400 mg/kg, po measured on day 14; type: organism-based; conditions: in vivo; in short: as §2
[27] = Acute toxicity in BALB/c mouse assessed as effect on blood LDH level at 800 mg/kg, po measured on day 14; type: organism-based; conditions: in vivo; in short: as §2

Chain of Dihydroorotate dehydrogenase (quinone), mitochondrial (Q02127 whole entry): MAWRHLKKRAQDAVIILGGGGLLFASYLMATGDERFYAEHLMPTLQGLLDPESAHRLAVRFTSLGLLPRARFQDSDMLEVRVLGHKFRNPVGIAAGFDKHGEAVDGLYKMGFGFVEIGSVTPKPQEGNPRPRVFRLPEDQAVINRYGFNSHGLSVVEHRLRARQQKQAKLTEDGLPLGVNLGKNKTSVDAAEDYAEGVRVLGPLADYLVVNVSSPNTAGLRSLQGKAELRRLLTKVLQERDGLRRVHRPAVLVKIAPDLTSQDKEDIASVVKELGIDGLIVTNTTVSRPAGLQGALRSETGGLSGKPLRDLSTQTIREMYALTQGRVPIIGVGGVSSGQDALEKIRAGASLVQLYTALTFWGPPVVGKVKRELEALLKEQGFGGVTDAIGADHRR

O=C1c2ccccc2C(=O)c2c1nnn2-c1cc(F)c(-c2ccccc2F)c(F)c1
Activity [1]: Non-Toxic | Activity (Raji [2]): 3.4% | Activity [3]: Non-Toxic | inhibition in vivo at 40 mg/kg/day (Raji [4]): 52% | Activity [5]: Non-Toxic | Activity [6]: Non-Toxic | half-life at 1 µM ([7]; liver microsomes): 32 min | t1/2 ([7]; microsomes, 1 µM): 63 min | Activity (Raji [8]): 92.31% | Activity [9]: Non-Toxic | half-life at 1 µM ([10]; liver microsomes): 37 min | t1/2 ([10]; microsomes, 1 µM): 50 min | Activity [11]: Non-Toxic | pIC50 (MCF7): 5.02 | inhibition in vivo at 30 mg/kg/day (Raji [12]): 42% | Activity [13]: Non-Toxic | Activity [14]: Non-Toxic | Activity [15]: Non-Toxic | Activity [16]: Non-Toxic | pIC50 (HCT-116): 6.54 | Activity [17]: Non-Toxic | Activity (Raji [18]): 6.04% | Activity [19]: Non-Toxic | pIC50 [20]: 8.35 | Activity [21]: Non-Toxic | F [22]: 9.66% and 25.16% | solubility [23]: 33.8 µg/mL (≈ 83.4 µM) | degraded at 24 h, 0.01 mg/ml [24]: 1.6 to 9% | Activity [25]: Non-Toxic | Activity [26]: Non-Toxic | Activity [27]: Non-Toxic
